# Tests used:
# HL-60 = experiment: Cytotoxicity in human HL60 cells assessed as reduction in cell viability incubated for 48 hrs by MTT assay; assay type: functional, cell-based; details: HL-60, 48 h
# In short: (§1)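 HepG2 and HL60 (ATCC) grown in DMEM with 10% FBS, 2 mM L-glutamine, penicillin/streptomycin, amphotericin B at 37 °C, 5% CO2. Samples dissolved in DMSO, diluted thousandfold in assay. Cells seeded in serum-free medium, treated with serial concentrations 48 h; MTT 4 h, formazan dissolved in acidified isopropanol, A570. Triplicates averaged; viability relative to untreated/vehicle control.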
# HepG2 [1] = experiment: Cytotoxicity in human HepG2 cells assessed as reduction in cell viability incubated for 48 hrs by MTT assay; assay type: functional, cell-based; details: HepG2, 48 h; in short: as §1
# [2] = Inhibition of beta tubulin polymerisation in human HepG2 cells incubated for 2 hrs using TMB substrate by ELISA; assay type: cell-based; details: HepG2, 2 h
# HepG2 [3] = experiment: Inhibition of beta tubulin polymerisation in human HepG2 cells incubated for 2 hrs using TMB substrate by ELISA relative to untreated control; assay type: cell-based; parameters: concentration or dose not given beside the values; details: dose or concentration not given here
Structure (SMILES),IC50 (HL-60),IC50 (HepG2 [1]),IC50 [2],inhibition (HepG2 [3])
CCOc1ccc(-n2nc(C(=O)Nc3ccc(OC)c(OC)c3)nc2-c2cc(OC)c(OC)c(OC)c2)cc1,4.3 µM,32.8 µM,–,–
COc1cccc(NC(=O)c2nc(-c3cc(OC)c(OC)c(OC)c3)n(-c3cccc(OC)c3)n2)c1,15.3 µM,15.3 µM,–,–
COc1cccc(-n2nc(C(=O)Nc3ccc(OC)c(OC)c3)nc2-c2cc(OC)c(OC)c(OC)c2)c1,14.2 µM,32.5 µM,–,–
COc1cccc(CNC(=O)c2nc(-c3cc(OC)c(OC)c(OC)c3)n(-c3cccc(OC)c3)n2)c1,> 100 µM,0.9 µM,–,–
COc1cccc(-n2nc(C(=O)Nc3ccc(F)c(F)c3F)nc2-c2cc(OC)c(OC)c(OC)c2)c1,27.2 µM,16.3 µM,–,–
COc1ccc(/C=C\c2cc(OC)c(OC)c(OC)c2)cc1O [COMBRETASTATIN A4],0.56 µM,2.41 µM,2.4 µM,72.3%
COc1cccc(-n2nc(C(=O)Nc3cc(F)cc(F)c3)nc2-c2cc(OC)c(OC)c(OC)c2)c1,54.2 µM,1.38 µM,1.3 µM,65.2%
CCOc1ccc(NC(=O)c2nc(-c3cc(OC)c(OC)c(OC)c3)n(-c3cccc(OC)c3)n2)cc1,14.5 µM,8.75 µM,–,–
COc1cccc(-n2nc(C(=O)Nc3ccccc3OC)nc2-c2cc(OC)c(OC)c(OC)c2)c1,29.9 µM,29.9 µM,–,–
COc1cccc(-n2nc(C(=O)Nc3cc(OC)c(OC)c(OC)c3)nc2-c2cc(OC)c(OC)c(OC)c2)c1,6.02 µM,8.51 µM,–,–
CCOc1ccc(NC(=O)c2nc(-c3cc(OC)c(OC)c(OC)c3)n(-c3ccc(OCC)cc3)n2)cc1,6 µM,29.8 µM,–,–
COc1cccc(-n2nc(C(=O)Nc3ccc(F)c(F)c3)nc2-c2cc(OC)c(OC)c(OC)c2)c1,31.3 µM,11 µM,–,–

# Reference: ChEMBL document CHEMBL4138126, “Synthesis, antiproliferative, anti-tubulin activity, and docking study of new 1,2,4-triazoles as potential combretastatin analogues” (Eur J Med Chem, 2017)
